Among the data in ChEMBL document CHEMBL4706580, “4-Amino-1,2,4-triazole-3-thione-derived Schiff bases as metallo-β-lactamase inhibitors” (Eur J Med Chem, 2020) are inhibition, inhibition zone (IZ) and Ki values, retold here.

Calls of active or inactive are those of the source. The rule behind the calls is not given here.

Experiment [1] in a line: Inhibition of beta-lactamase CphA (unknown origin) expressed in Escherichia coli BL21(DE3) using imipenem as substrate by measuring substrate hydrolysis at 100 uM by spectrophotometric analysis. The method, boiled down:
(§1)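 Enzyme 0.2–0.8 nM in 15 mM cacodylate pH 6.5, no added zinc, pre-incubated 30 min at 21 °C with inhibitor (100 μM screen). Imipenem substrate added from 10 mM stock; hydrolysis at 300 nm, 30 °C. Residual activity vs three uninhibited samples; Ki (1–100 μM inhibitor) by Hanes linearization, competitive model. Triplicate.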

The nature of experiment [2]: Inhibition of beta-lactamase VIM2 (unknown origin) expressed in Escherichia coli BL21(DE3) using imipenem as substrate by measuring substrate hydrolysis at 200 uM by spectrophotometric analysis. In short, it runs like this: (§2)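 Purified enzyme (overproduced in E. coli BL21(DE3), pET-9a; ion-exchange and gel filtration), 1-70 nM final. Reporter substrate 150 μM imipenem, read at 300 nm, 30 °C, 50 mM HEPES pH 7.5. Single-point screen at 100 or 200 μM; Ki from v0/vi vs [I] (0.5–1,000 μM final) assuming competitive inhibition, or Dixon plot. Triplicate.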

A short description of experiment [3]: Inhibition of beta-lactamase VIM-4 (unknown origin) expressed in Escherichia coli LZ2310 assessed as potentiation of ampicillin antibacterial activity by measuring ampicillin induced diameter of inhibition zone at 40 uM incubated for 18 hrs by disk diffusion method (reference value: 6 mm). The method, boiled down:
(§3)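 Efflux-deficient E. coli LZ2310 (NorE, MdfA, AcrA knocked out) carrying pLB-II with the cloned MBL gene. Mueller-Hinton, CLSI disk diffusion; antibiotic disks (30 µg cefoxitin for VIM-2, 10 µg ampicillin for VIM-4, 30 µg ceftazidime for NDM-1/IMP-1) loaded with inhibitor in DMSO (≤15 µL). Zone diameter after 18 h, 35 ± 1 °C; DMSO and 220 µg EDTA controls. Triplicate.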

Experiment [4] can be described thus: Inhibition of beta-lactamase IMP-1 (unknown origin) expressed in Escherichia coli BL21(DE3) using imipenem as substrate by measuring substrate hydrolysis by spectrophotometric analysis. In short, it runs like this: as §2
Experiment [5] in a line: Inhibition of beta-lactamase CphA (unknown origin) expressed in Escherichia coli BL21(DE3) using imipenem as substrate by measuring substrate hydrolysis at 200 uM by spectrophotometric analysis.
Experiment [6] can be described thus: Inhibition of beta-lactamase VIM2 (unknown origin) expressed in Escherichia coli BL21(DE3) using imipenem as substrate by measuring substrate hydrolysis at 100 uM by spectrophotometric analysis. The method, boiled down:
as §2

Experiment [7] can be described thus: Inhibition of beta-lactamase VIM4 (unknown origin) expressed in Escherichia coli BL21(DE3) using imipenem as substrate by measuring substrate hydrolysis by spectrophotometric analysis. The method, boiled down:
as §2

Experiment [8] can be described thus: Inhibition of beta-lactamase IMP-1 (unknown origin) expressed in Escherichia coli LZ2310 assessed as potentiation of ceftazidime antibacterial activity by measuring ceftazidime induced diameter of inhibition zone at 40 uM incubated for 18 hrs by disk diffusion method (reference value: 9 mm). In short, it runs like this:
as §3

Experiment [9] is described as follows: Inhibition of beta-lactamase L1 (unknown origin) expressed in Escherichia coli BL21(DE3) using nitrocefin as substrate by measuring substrate hydrolysis preincubated for 30 mins by spectrophotometric analysis. The method, boiled down: (§4)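 Enzyme 0.2–0.8 nM in 25 mM HEPES pH 7.5 with 50 μM ZnCl2 final, pre-incubated 30 min at 21 °C with inhibitor (100 μM screen). Nitrocefin 100 μM final, read at 482 nm, 30 °C. Residual activity vs three uninhibited samples; Ki (1–100 μM inhibitor) from Hanes linearization, competitive model. Triplicate.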

A short description of experiment [10]: Inhibition of beta-lactamase L1 (unknown origin) expressed in Escherichia coli BL21(DE3) using nitrocefin as substrate by measuring substrate hydrolysis at 100 uM preincubated for 30 mins by spectrophotometric analysis. In short, it runs like this:
as §4

A short description of experiment [11]: Inhibition of beta-lactamase L1 (unknown origin) expressed in Escherichia coli BL21(DE3) using nitrocefin as substrate by measuring substrate hydrolysis at 200 uM preincubated for 30 mins by spectrophotometric analysis.
Experiment [12] is described as follows: Inhibition of beta-lactamase NDM1 (unknown origin) expressed in Escherichia coli BL21(DE3) using cefotaxime/nitrocefin as substrate by measuring substrate hydrolysis at 100 uM by spectrophotometric analysis.
The nature of experiment [13]: Inhibition of beta-lactamase IMP-1 (unknown origin) expressed in Escherichia coli BL21(DE3) using imipenem as substrate by measuring substrate hydrolysis at 100 uM by spectrophotometric analysis. The method, boiled down:
as §2

Experiment [14] is described as follows: Inhibition of beta-lactamase VIM4 (unknown origin) expressed in Escherichia coli BL21(DE3) using imipenem as substrate by measuring substrate hydrolysis at 100 uM by spectrophotometric analysis. In short, it runs like this:
as §2

Experiment [15] is described as follows: Inhibition of beta-lactamase NDM1 (unknown origin) expressed in Escherichia coli BL21(DE3) using cefotaxime/nitrocefin as substrate by measuring substrate hydrolysis at 200 uM by spectrophotometric analysis.
Experiment [16] in a line: Inhibition of beta-lactamase VIM4 (unknown origin) expressed in Escherichia coli BL21(DE3) using imipenem as substrate by measuring substrate hydrolysis at 200 uM by spectrophotometric analysis. The method, boiled down: as §2
The nature of experiment [17]: Inhibition of beta-lactamase CphA (unknown origin) expressed in Escherichia coli BL21(DE3) using imipenem as substrate by measuring substrate hydrolysis by spectrophotometric analysis. The method, boiled down:
as §1

Experiment [18] in a line: Inhibition of beta-lactamase NDM-1 (unknown origin) expressed in Escherichia coli LZ2310 assessed as potentiation of ceftazidime antibacterial activity by measuring ceftazidime induced diameter of inhibition zone at 40 uM incubated for 18 hrs by disk diffusion method (reference value: 15 mm). In short, it runs like this:
as §3

Experiment [19] can be described thus: Inhibition of beta-lactamase NDM1 (unknown origin) expressed in Escherichia coli BL21(DE3) using cefotaxime/nitrocefin as substrate by measuring substrate hydrolysis by spectrophotometric analysis. In short, it runs like this: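 His-tagged enzyme from E. coli BL21(DE3) pET-15b, affinity-purified, 1-70 nM final. Reporter substrate 120 μM cefotaxime (260 nm) or 100 μM nitrocefin (482 nm), 30 °C, 50 mM HEPES pH 7.5. Inhibitor 0.5–1,000 μM final; competitive Ki from v0/vi vs [I] slope or Dixon plot. Triplicate.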

A short description of experiment [20]: Inhibition of beta-lactamase VIM-2 (unknown origin) expressed in Escherichia coli LZ2310 assessed as potentiation of cefoxitin antibacterial activity by measuring cefoxitin induced diameter of inhibition zone at 40 uM incubated for 18 hrs by disk diffusion method (reference value: 14 mm). The method, boiled down:
as §3

Experiment [21] is described as follows: Inhibition of beta-lactamase VIM2 (unknown origin) expressed in Escherichia coli BL21(DE3) using imipenem as substrate by measuring substrate hydrolysis by spectrophotometric analysis. In short, it runs like this:
as §2

The nature of experiment [22]: Inhibition of beta-lactamase IMP-1 (unknown origin) expressed in Escherichia coli BL21(DE3) using imipenem as substrate by measuring substrate hydrolysis at 200 uM by spectrophotometric analysis. The method, boiled down: as §2

Consider `S=c1[nH]nc(-c2cc(Cl)cc(Cl)c2)n1/N=C/c1ccc(OCc2ccccc2)cc1`, for which the inhibition entry in [1], in experiment [2], in experiment [5] and in experiment [6] was “inactive” each time. Moreover, the inhibition zone (IZ) in [3] worked out at 6 mm; in experiment [8], 9 mm. For the same molecule, the inhibitory constant (Ki) in experiment [4] stood at 0.1 µM; in [7], 0.6 µM; in experiment [9], 18 µM.
Take `S=c1[nH]nc(-c2ccccc2)n1/N=C/c1ccccc1`: the inhibition entry in experiment [1], in [10], in experiment [2], in [11], in experiment [12] and in experiment [5] was “inactive” each time. Besides, the inhibition result in [6], in experiment [14], in experiment [15] and in experiment [16] was “inactive” throughout. Besides, the inhibition in experiment [13] came to 60%.
On to `Oc1ccc(/C=N/n2c(-c3cccc4ccccc34)n[nH]c2=S)c(O)c1`, for which the inhibition result in [2], in experiment [12], in experiment [6] and in experiment [15] was “inactive” each time. The inhibition zone (IZ) in experiment [3] is 6 mm; in experiment [8], 10 mm. Also, the figures for the Ki in experiment [4], in [17] and in experiment [9] were 10 µM, 4 µM and 2 µM, respectively. The molecule further registered an inhibition in experiment [14] of 32%.
In the case of `Oc1ccc(/C=N/n2c(CC(c3ccccc3)c3ccccc3)n[nH]c2=S)c(O)c1`, the inhibition entry in [1], in experiment [5], in experiment [14] and in [16] was “inactive” each time. Further, the inhibition in [10] and in experiment [13] was 35% in each case.
For the molecule `Oc1ccc(/C=N/n2c(-c3ccc(Cl)cc3)n[nH]c2=S)c(O)c1`, the inhibition result in [1] and in experiment [5] was “inactive” each time. The values for the inhibition in experiment [10], in experiment [13] and in experiment [14] were 54%, 67% and 63%, respectively. Moreover, the inhibition zone (IZ) in [18] worked out at 15 mm. Further, the inhibitory constant (Ki) in [19] was found to be 3.1 µM.
For the molecule `O=C(O)c1ccccc1/C=N/n1c(-c2ccncc2)n[nH]c1=S`, the inhibition entry in experiment [1] and in [5] was “inactive” each time. Also, the inhibition in [10] turned out to be 32%; in experiment [13], 45%; in [14] it was 73%; in experiment [15], 50%.
Consider `Cc1ccccc1-c1n[nH]c(=S)n1/N=C/c1cccc(-c2cccc(C(=O)O)c2)c1`, for which the values for the inhibition zone (IZ) in experiment [20], in experiment [3] and in experiment [8] were 14 mm, 6 mm and 9 mm, respectively. The Ki in experiment [21] is 1.1 µM; in [4], 9 µM; in experiment [7], 0.3 µM; in experiment [17] it was 40 µM; in [9], 0.9 µM. The inhibition entry in experiment [12] and in [15] was “inactive” in each case.
As for `Cc1ccccc1-c1n[nH]c(=S)n1/N=C/c1ccccc1[N+](=O)[O-]`, the inhibition entry in experiment [2], in experiment [12], in [6] and in experiment [15] was “inactive” in each case. The values for the inhibition zone (IZ) in [3] and in [8] were 6 mm and 9 mm, respectively. Also, the inhibition constant (Ki) in experiment [4] worked out at 11 µM; in experiment [7], 2.4 µM; in experiment [17], 5 µM; in experiment [9] it was 30 µM.
For `Cc1ccccc1-c1n[nH]c(=S)n1/N=C/c1ccccc1O`, the inhibition entry in [1], in [10], in [11], in [12], in [5] and in experiment [15] was “inactive” throughout. The inhibition in experiment [13] was determined as 41%; in [6] it was 62%; in [14], 38%.
Take `Oc1ccc(/C=N/n2c(COc3ccc4ccccc4c3)n[nH]c2=S)c(O)c1`: the inhibition entry in experiment [1], in experiment [12], in [5] and in experiment [15] was “inactive” each time. Also, the inhibition amounted to 40% in experiment [10], 33% in experiment [13], 30% in [6] and 60% in [14].
As for `O=C(O)c1ccccc1/C=N/n1c(C(c2ccccc2)c2ccccc2)n[nH]c1=S`, the inhibition zone (IZ) worked out at 14 mm in experiment [20], 15 mm in experiment [18] and 9 mm in experiment [8]. Moreover, the inhibition entry in experiment [22] and in experiment [13] was “inactive” each time. Moreover, the Ki was 4.1 µM in experiment [19], 9 µM in experiment [7], 13 µM in [17] and 0.1 µM in experiment [9].
With `Oc1ccc(/C=N/n2c(Cc3ccccc3)n[nH]c2=S)c(O)c1`, the inhibition result in experiment [1], in experiment [12], in [5] and in [15] was “inactive” each time. Besides, the inhibition came to 46% in experiment [10], 37% in experiment [13], 30% in experiment [6] and 47% in experiment [14].
With `O=C(O)c1ccccc1/C=N/n1c(-c2ccccn2)n[nH]c1=S`, the inhibition result in experiment [1], in experiment [10], in [2], in experiment [22], in experiment [11] and in [13] was “inactive” throughout. In addition, the inhibition result in experiment [5] and in experiment [6] was “inactive” throughout. Besides, the inhibition was determined as 62% in experiment [14] and 60% in experiment [15].
